{"source": "paper PMC12353801", "about": "(Nature Medicine, 2025)", "key": {"patients with IPF [1]": {"tested_on": "patients with IPF", "assay": "Phase 2a trial: treatment-emergent adverse events", "type": "in vivo, human", "settings": "for percentage of patients who have at least one treatment-emergent adverse event / AEs considered to be treatment related / AEs leading to treatment discontinuation / Any AE / Liver function: ALT increase / Liver function: AST increase / Liver function: Liver injury / SAEs considered to be treatment related / SAEs resulting in death / SAEs, grade ≥3: 12 weeks; for AEs considered to be treatment related / AEs leading to treatment discontinuation / Any AE / Liver function: ALT increase / Liver function: AST increase / Liver function: Liver injury / SAEs considered to be treatment related / SAEs resulting in death / SAEs, grade ≥3: n = 18"}, "patients with IPF [2]": {"tested_on": "patients with IPF", "assay": "Phase 2a trial: change in forced vital capacity", "type": "in vivo, human", "how_it_was_run": "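This was a double-blind, 1:1:1:1 randomized trial of oral 30 mg QD, 30 mg BID or 60 mg QD against placebo QD for 12 weeks on standard of care. Spirometry to 2019 ATS/ERS criteria, on central SpiroSphere devices or on unchanged local equipment, was done at baseline and week 12. Analysis used ANCOVA (treatment fixed, baseline covariate) with multiple imputation for missing week-12 data, two-sided, intent-to-treat.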"}, "patients with IPF [3]": {"tested_on": "patients with IPF", "assay": "Phase 2a trial: acute exacerbations of IPF and days hospitalized", "type": "in vivo, human", "settings": "60 mg QD", "how_it_was_run": "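Acute IPF exacerbations, and days in hospital after each, were recorded from week 0 through week 12 in IPF patients. Patients received oral dosing (30 mg QD, 30 mg BID or 60 mg QD) or placebo QD alongside standard of care. Adverse events were monitored throughout treatment and for 1 week after the last dose.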"}, "[4]": {"assay": "Pharmacokinetics of rentosertib in blood plasma of patients with IPF", "type": "in vivo, human"}, "serum proteins": {"tested_on": "serum proteins", "assay": "Olink Explore 3072 proteomic profiling of patient serum", "type": "in vivo, human", "settings": "for number of serum proteins significantly changing with treatment: Benjamini–Hochberg-adjusted P value <0.1", "how_it_was_run": "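Serum was sampled at baseline and weeks 2, 4, 8 and 12 and profiled on the Olink Explore 3072 panel as NPX. Dose effects were fitted per protein with a generalized linear mixed model: NPX ~ treatment + visit + treatment:visit + (1|patient). Baseline-to-week-12 change was tested by two-sided paired t-test. P values were BH-adjusted, with significance at adjusted P < 0.1.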"}, "healthy individuals": {"tested_on": "healthy individuals", "settings": "phase 0 and 1 trials; cited from earlier work"}}, "data": [{"smiles": "CC(C)n1cnc(-c2ccc(F)cc2)c1-c1ncc(C(=O)Nc2ccc(N3CCN(C)CC3)cc2)[nH]1", "note": "[rentosertib]", "values": [{"measurement": "TEAE: alanine aminotransferase (ALT) increase", "setting": "patients with IPF [1]; 30 mg BID, 1 patient", "value": 5.6, "unit": "%"}, {"measurement": "treatment-related SAEs", "setting": "patients with IPF [1]; 30 mg BID, 2/18", "value": 11.1, "unit": "%"}, {"measurement": "TEAE: diarrhea", "setting": "patients with IPF [1]; 30 mg BID, 3 patients", "value": 16.7, "unit": "%"}, {"measurement": "treatment discontinued for AEs due to liver injury or dysfunction", "setting": "patients with IPF [1]; 30 mg BID, 4/18", "value": 22.2, "unit": "%"}, {"measurement": "TEAE: hepatic function abnormal", "setting": "patients with IPF [1]; 30 mg BID, 4 patients", "value": 22.2, "unit": "%"}, {"measurement": "TEAE: hypokalemia", "setting": "patients with IPF [1]; 30 mg BID, 5 patients", "value": 27.8, "unit": "%"}, {"measurement": "Treatment-related AEs", "setting": "patients with IPF [1]; 30 mg BID, 11/18", "value": 61.1, "unit": "%"}, {"measurement": "percentage of patients who have at least one treatment-emergent adverse event", "setting": "patients with IPF [1]; 30 mg BID, n = 15/18", "value": 83.3, "unit": "%"}, {"measurement": "AEs considered to be treatment related", "setting": "patients with IPF [1]; 30 mg BID", "value": "11 (61.1) no. (%)"}, {"measurement": "AEs leading to treatment discontinuation", "setting": "patients with IPF [1]; 30 mg BID", "value": "5 (27.8) no. (%)"}, {"measurement": "Any AE", "setting": "patients with IPF [1]; 30 mg BID", "value": "15 (83.3) no. (%)"}, {"measurement": "Liver function: ALT increase", "setting": "patients with IPF [1]; 30 mg BID", "value": "0 (0) no. (%)"}, {"measurement": "Liver function: AST increase", "setting": "patients with IPF [1]; 30 mg BID", "value": "0 (0) no. (%)"}, {"measurement": "Liver function: Liver injury", "setting": "patients with IPF [1]; 30 mg BID", "value": "2 (11.1) no. (%)"}, {"measurement": "SAEs considered to be treatment related", "setting": "patients with IPF [1]; 30 mg BID", "value": "2 (11.1) no. (%)"}, {"measurement": "SAEs resulting in death", "setting": "patients with IPF [1]; 30 mg BID", "value": "1 (5.6) no. (%)"}, {"measurement": "SAEs, grade ≥3", "setting": "patients with IPF [1]; 30 mg BID", "value": "4 (22.2) no. (%)"}, {"measurement": "treatment discontinued for AEs due to liver injury or dysfunction", "setting": "patients with IPF [1]; 30 mg QD, 0/18", "value": 0, "unit": "%"}, {"measurement": "safety and tolerability, overall", "setting": "patients with IPF [1]; 30 mg QD, 30 mg BID and 60 mg QD over 12 weeks", "value": "safe and well tolerated"}, {"measurement": "treatment-related SAEs", "setting": "patients with IPF [1]; 30 mg QD, 1/18", "value": 5.6, "unit": "%"}, {"measurement": "TEAE: alanine aminotransferase (ALT) increase", "setting": "patients with IPF [1]; 30 mg QD, 1 patient", "value": 5.6, "unit": "%"}, {"measurement": "TEAE: diarrhea", "setting": "patients with IPF [1]; 30 mg QD, 2 patients", "value": 11.1, "unit": "%"}, {"measurement": "TEAE: hepatic function abnormal", "setting": "patients with IPF [1]; 30 mg QD, 2 patients", "value": 11.1, "unit": "%"}, {"measurement": "TEAE: hypokalemia", "setting": "patients with IPF [1]; 30 mg QD, 3 patients", "value": 16.7, "unit": "%"}, {"measurement": "Treatment-related AEs", "setting": "patients with IPF [1]; 30 mg QD, 9/18", "value": 50.0, "unit": "%"}, {"measurement": "percentage of patients who have at least one treatment-emergent adverse event", "setting": "patients with IPF [1]; 30 mg QD, n = 13/18", "value": 72.2, "unit": "%"}, {"measurement": "AEs considered to be treatment related", "setting": "patients with IPF [1]; 30 mg QD", "value": "9 (50.0) no. (%)"}, {"measurement": "AEs leading to treatment discontinuation", "setting": "patients with IPF [1]; 30 mg QD", "value": "1 (5.6) no. (%)"}, {"measurement": "Any AE", "setting": "patients with IPF [1]; 30 mg QD", "value": "13 (72.2) no. (%)"}, {"measurement": "Liver function: ALT increase", "setting": "patients with IPF [1]; 30 mg QD", "value": "0 (0) no. (%)"}, {"measurement": "Liver function: AST increase", "setting": "patients with IPF [1]; 30 mg QD", "value": "0 (0) no. (%)"}, {"measurement": "Liver function: Liver injury", "setting": "patients with IPF [1]; 30 mg QD", "value": "0 (0) no. (%)"}, {"measurement": "SAEs considered to be treatment related", "setting": "patients with IPF [1]; 30 mg QD", "value": "1 (5.6) no. (%)"}, {"measurement": "SAEs resulting in death", "setting": "patients with IPF [1]; 30 mg QD", "value": "0 (0) no. (%)"}, {"measurement": "SAEs, grade ≥3", "setting": "patients with IPF [1]; 30 mg QD", "value": "2 (11.1) no. (%)"}, {"measurement": "TEAE: alanine aminotransferase (ALT) increase", "setting": "patients with IPF [1]; 60 mg QD", "value": 33.3, "unit": "%"}, {"measurement": "treatment-related SAEs", "setting": "patients with IPF [1]; 60 mg QD, 2/18", "value": 11.1, "unit": "%"}, {"measurement": "treatment discontinued for AEs due to liver injury or dysfunction", "setting": "patients with IPF [1]; 60 mg QD, 3/18", "value": 17, "unit": "%"}, {"measurement": "TEAE: diarrhea", "setting": "patients with IPF [1]; 60 mg QD, 5 patients", "value": 27.8, "unit": "%"}, {"measurement": "percentage of patients who have at least one treatment-emergent adverse event", "setting": "patients with IPF [1]; 60 mg QD, n = 15/18", "value": 83.3, "unit": "%"}, {"measurement": "AEs considered to be treatment related", "setting": "patients with IPF [1]; 60 mg QD", "value": "14 (77.8) no. (%)"}, {"measurement": "AEs leading to treatment discontinuation", "setting": "patients with IPF [1]; 60 mg QD", "value": "4 (22.2) no. (%)"}, {"measurement": "Any AE", "setting": "patients with IPF [1]; 60 mg QD", "value": "15 (83.3) no. (%)"}, {"measurement": "Liver function: ALT increase", "setting": "patients with IPF [1]; 60 mg QD", "value": "1 (5.6) no. (%)"}, {"measurement": "Liver function: AST increase", "setting": "patients with IPF [1]; 60 mg QD", "value": "1 (5.6) no. (%)"}, {"measurement": "Liver function: Liver injury", "setting": "patients with IPF [1]; 60 mg QD", "value": "1 (5.6) no. (%)"}, {"measurement": "SAEs considered to be treatment related", "setting": "patients with IPF [1]; 60 mg QD", "value": "2 (11.1) no. (%)"}, {"measurement": "SAEs resulting in death", "setting": "patients with IPF [1]; 60 mg QD", "value": "0 (0) no. (%)"}, {"measurement": "SAEs, grade ≥3", "setting": "patients with IPF [1]; 60 mg QD", "value": "7 (38.9) no. (%)"}, {"measurement": "Treatment-related AEs", "setting": "patients with IPF [1]; 60 mg QD, 14/18", "value": 77.8, "unit": "%"}, {"measurement": "Absolute change in FVC from baseline after 12 weeks, mean (95% CI)", "setting": "patients with IPF [2]; 30 mg BID", "value": "+19.7 ml"}, {"measurement": "Absolute change in FVC from baseline after 12 weeks, mean (95% CI)", "setting": "patients with IPF [2]; 30 mg QD", "value": -27.0, "unit": "mL"}, {"measurement": "Absolute change in FVC from baseline after 12 weeks, mean (95% CI)", "setting": "patients with IPF [2]; 60 mg QD", "value": "+98.4 ml"}, {"measurement": "Change in FVC - No SOC: FVC change from baseline (95% CI)", "setting": "patients with IPF [2]; 60 mg QD, 12 weeks, not concurrently taking SOC antifibrotic therapy", "value": "+187.8 mL"}, {"measurement": "Number of days hospitalized for acute IPF exacerbations, Mean (SD)", "setting": "patients with IPF [3]", "value": 23.3, "unit": "days"}, {"measurement": "patients who experienced acute exacerbation of IPF (AE-IPF)", "setting": "patients with IPF [3]; three patients", "value": 16.7, "unit": "%"}, {"measurement": "AUC0–t, arithmetic mean", "setting": "[4]; 30 mg BID, week 0 (first dose)", "value": 315, "unit": "h/ng/mL"}, {"measurement": "AUC0–t, arithmetic mean", "setting": "[4]; 30 mg BID, week 12 (EOT)", "value": "1,390 h ng^−1 ml^−1"}, {"measurement": "time of peak plasma concentration after administration", "setting": "[4]; 30 mg QD, 30 mg BID, 60 mg QD, single and multiple doses", "value": 1, "unit": "h"}, {"measurement": "AUC0–t, arithmetic mean", "setting": "[4]; 30 mg QD, week 0 (first dose)", "value": 553, "unit": "h/ng/mL"}, {"measurement": "AUC0–t, arithmetic mean", "setting": "[4]; 30 mg QD, week 12 (EOT)", "value": 788, "unit": "h/ng/mL"}, {"measurement": "AUC0–t, arithmetic mean", "setting": "[4]; 60 mg QD, week 0 (first dose)", "value": "1,630 h ng^−1 ml^−1"}, {"measurement": "AUC0–t, arithmetic mean", "setting": "[4]; 60 mg QD, week 12 (EOT)", "value": "3,450 h ng^−1 ml^−1"}, {"measurement": "drug accumulation", "setting": "[4]; by week 12", "value": "no obvious drug accumulation"}, {"measurement": "steady state achieved", "setting": "[4]; multiple doses", "value": 2, "unit": "week"}, {"measurement": "number of significantly altered proteins from baseline to week 12", "setting": "serum proteins; 30 mg BID", "value": 39}, {"measurement": "number of significantly altered proteins from baseline to week 12", "setting": "serum proteins; 30 mg QD", "value": 0}, {"measurement": "number of significantly altered proteins from baseline to week 12", "setting": "serum proteins; 60 mg QD", "value": 115}, {"measurement": "number of serum proteins significantly changing with treatment", "setting": "serum proteins; week 2, linear regression", "value": 20}, {"measurement": "number of serum proteins significantly changing with treatment", "setting": "serum proteins; week 4, linear regression", "value": 82}, {"measurement": "number of serum proteins significantly changing with treatment", "setting": "serum proteins; week 12, linear regression", "value": 192}, {"measurement": "pharmacokinetic (PK) profile, overall", "setting": "healthy individuals", "value": "favorable pharmacokinetic (PK) profile"}, {"measurement": "safety and tolerability, overall", "setting": "healthy individuals", "value": "safe and well tolerated"}]}]}
